Experimental findings from PMC3139720 (Proteins, 2011) are described below.

Where “and” joins values, the source holds several entries; their conditions need not be identical. Equal values may be shown once. Read-outs that look alike come from different tables or passages of the source. Marks after values point to notes of the source that are not given here.

A short description of data set [1]: Practical properties of thiol-reactive probes. The class given is physicochemical. Particulars: data not shown.
For data set [2] the following is noted: reaction of ABD with L-GSH; for Ea/R: Arrhenius fit.
A further data set can be described thus: physchem. The note with it: apparent pKa of L-GSH.
Data set [3] is described as follows: fQCR: ABD labeling of a single buried cysteine over a temperature gradient. The class given is physicochemical. Put shortly: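 Purified single-buried-cysteine variant at 5-10 μM in 25 mM potassium phosphate, 100 mM KCl, pH 7, with TCEP. Final ABD at least 10-fold over protein. Parallel reactions run across a gradient thermocycler and quenched after fixed Δt by rapid cooling or acid. Fluorescence relative to RFUmax (400-2000 μM ABD) gives fractional labeling. Probe-concentration slices test EX2. ΔCp fixed at 3.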

The nature of data set [4]: Thermal unfolding monitored by circular dichroism at 222 nm. The class given is physicochemical. Particulars: pH 7, CD signal at 222 nm, fit of Eq. 1. The method in brief:
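His-tagged variants, Ni-affinity purified and buffer-exchanged. Protein at 3 μM in 25 mM potassium phosphate, 100 mM KCl, pH 7. CD signal at 222 nm recorded as a function of temperature. Apparent Tm obtained by fitting Eq. 1.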

The nature of data set [5]: fQCR ligand binding: RBP.A188C in absence and presence of D-ribose. The note with it: for Δ^apoGU: absence of ligand; for Tm / ΔHm: free energy profile; for Kd: ligand ribose, from ΔΔGU (Eq. 17). The method in brief:
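RBP.A188C at 5 μM with 400 μM ABD and 50 μM TCEP (final) in 25 mM potassium phosphate, 100 mM KCl, pH 7, without or with 20 μM ligand. Samples incubated 10 min across a gradient thermocycler, then fluorescence read at 30°C (ex 405, em 465 nm). Fractional labeling converted to free-energy profiles. KD derived versus temperature and free ligand concentration via Eq. 17.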

[6] abbreviates: Δt 300 s, [ABD] 500 μM, PHERAstar FS microplate reader (Fig. 7).
Setting [7] is: absence of ribose (Fig. 6B inset).
The mark [8] stands for this setting: presence of 20 μM ribose (Fig. 6B inset).

Take `CCN(CC)c1ccc2c(C)c(-c3ccc(N4C(=O)C=CC4=O)cc3)c(=O)oc2c1` [CPM, N-[4-(7-diethylamino-4-methyl-3-coumarinyl)phenyl]maleimide]: in data set [1], the solubility entry is recorded as “limited” and the spontaneous hydrolysis result is “high rate of spontaneous hydrolysis that is strongly temperature dependent”.

Consider `NS(=O)(=O)c1ccc(F)c2nonc12` [ABD, 4-(aminosulfonyl)-7-fluoro-2,1,3-benzoxadiazole], for which the “lnA, average value and standard error” value in data set [2] (over pH 6-8.5) stood at 27.3 ± 0.3. Besides, the Ea/R in data set [2] (pH 6 (by order of symbols)) is -9300 ± 200 K; in data set [2] (pH 7 (by order of symbols)), -8300 ± 200 K; in data set [2] (pH 8 (by order of symbols)), -7800 ± 200 K; in data set [2] (pH 8.5 (by order of symbols)), -7400 ± 200 K.

By pKa is commonly meant the negative logarithm of the acid dissociation constant. Consider `N[C@@H](CCC(=O)N[C@@H](CS)C(=O)NCC(=O)O)C(=O)O` [L-GSH, reduced glutathione], for which the pKa in “physchem” was 8.03 ± 0.01.

B1: RBP.L61C: E. coli ribose-binding protein variant engineered to contain a single, buried cysteine (L61C), C-terminal … tag (protein, UniProt P02925 26-296, looked up, variant L61C)
Ribose import binding protein …: KDTIALVVSTLNNPFFVSLKDGAQKEADKLGYNLVVLDSQNNPAKELANVQDLTVRGTKICLINPTDSDAVGNAVKMANQANIPVITLDRQATKGEVVSHIASDNVLGGKIAGDYIAKKAGEGAKVIELQGIAGTSAARERGEGFQQAVAAHKFNVLASQPADFDRIKGLNVMQNLLTAHPDVQAVFAQNDEMALGALRALQTAGKSDVMVVGFDGTPDGEKAVNDGKLAATIAQLPDQIGAKGVETADKVLKGEKVQAKYPVDLKLVVKQ
modifications: C-terminal … tag
Regarding B1, the Tm is 53 ± 1 ^c °C in data set [3] (summary line, quantified graphically); 53 ± 1 ^c °C in data set [3] (Δt 300 s, [ABD] 400 μM, quantified graphically (non-EX2)); 53 ± 1 ^c °C in data set [3] (Δt 300 s, [ABD] 600 μM, quantified graphically (non-EX2)); 53 ± 1 ^c °C in data set [3] (Δt 300 s, [ABD] 800 μM, quantified graphically (non-EX2)); 53 ± 1 ^c °C in data set [3] (Δt 300 s, [ABD] 1200 μM, quantified graphically (non-EX2)). Further, the “~kclose at Tm” value in data set [3] (Δt 300 s, [ABD] 100 μM) is < 2 × 10^-2 ^e s^-1; in data set [3] (Δt 300 s, [ABD] 200 μM) it was < 2 × 10^-2 ^e s^-1; in data set [3] (Δt 300 s, [ABD] 400 μM), < 2 × 10^-2 ^e s^-1; in data set [3] (Δt 300 s, [ABD] 600 μM), < 2 × 10^-2 ^e s^-1; in data set [3] (Δt 300 s, [ABD] 800 μM), < 2 × 10^-2 ^e s^-1; in data set [3] (Δt 300 s, [ABD] 1200 μM), < 2 × 10^-2 ^e s^-1. Also, the “apparent Tm” value in data set [4] worked out at 53 ± 1 °C.

B2: RBP.A188C: E. coli ribose-binding protein variant engineered to contain a single, buried cysteine (A188C), C-terminal … tag (protein, UniProt P02925 26-296, looked up, variant A188C)
Ribose import binding protein …: KDTIALVVSTLNNPFFVSLKDGAQKEADKLGYNLVVLDSQNNPAKELANVQDLTVRGTKILLINPTDSDAVGNAVKMANQANIPVITLDRQATKGEVVSHIASDNVLGGKIAGDYIAKKAGEGAKVIELQGIAGTSAARERGEGFQQAVAAHKFNVLASQPADFDRIKGLNVMQNLLTAHPDVQAVFCQNDEMALGALRALQTAGKSDVMVVGFDGTPDGEKAVNDGKLAATIAQLPDQIGAKGVETADKVLKGEKVQAKYPVDLKLVVKQ
modifications: C-terminal … tag
In general, Kd refers to the constant that tells how readily two partners part at equilibrium. In the case of B2, the Ea/R in data set [3] (average value) is recorded as -8140 ^a K; in data set [3] (Δt 300 s, [ABD] 200 μM, pH 7), -8163 ± 6 K; in data set [3] (Δt 300 s, [ABD] 400 μM, pH 7), -8110 ± 14 K. In addition, the Tm in data set [3] (Δt 300 s, [ABD] 200 μM) was 56 ± 1 °C; in data set [3] (setting [6]) it was 56 ± 1 ^f °C; in data set [3] (Δt 600 s, [ABD] 200 μM), 56 ± 1 °C; in data set [3] (Δt 600 s, [ABD] 400 μM) it was 56 ± 1 °C; in data set [3] (Δt 600 s, [ABD] 1200 μM), 58 ± 1 °C; in data set [3] (Δt 600 s, [ABD] 1600 μM), 58 ± 1 °C. Besides, the values for the Tm in data set [5] (setting [7]) and in data set [5] (setting [8]) were 57 ± 1 °C and 59 ± 1 °C, respectively. Further, the ΔHm in data set [3] (setting [6]) is 123 ± 16 ^f kcal/mol and 112 ± 5 ^f kcal/mol; in data set [3] (Δt 300 s, [ABD] 800 μM, ΔCp fixed at 3), 121 ± 4 kcal/mol; in data set [3] (Δt 300 s, [ABD] 1600 μM, ΔCp fixed at 3) it was 117 ± 8 kcal/mol; in data set [3] (Δt 600 s, [ABD] 800 μM, ΔCp fixed at 3), 128 ± 3 kcal/mol; in data set [3] (Δt 600 s, [ABD] 1200 μM, ΔCp fixed at 3), 125 ± 5 kcal/mol; in data set [3] (Δt 600 s, [ABD] 1600 μM, ΔCp fixed at 3), 121 ± 4 kcal/mol. In addition, the ΔHm was 138 ± 1 kcal/mol in data set [5] (setting [7]) and 160 ± 8 kcal/mol in data set [5] (setting [8]). In addition, the “~kclose at Tm” value in data set [3] (Δt 300 s, [ABD] 1600 μM) is around 0.04 s⁻¹; in data set [3] (Δt 600 s, [ABD] 1200 μM) it was around 0.04 s⁻¹; in data set [3] (Δt 600 s, [ABD] 1600 μM), around 0.04 s⁻¹. Moreover, in data set [4], the “apparent Tm” value was 56 ± 1 °C. In addition, the “Δ^apoGU” value in data set [5] (46 °C) was 3.7 kcal/mol; in data set [5] (48 °C) it was 3.0 kcal/mol; in data set [5] (50 °C), 2.3 kcal/mol; in data set [5] (52 °C), 1.6 kcal/mol; in data set [5] (54 °C), 0.9 kcal/mol; in data set [5] (56 °C), 0.1 kcal/mol. The Kd in data set [5] (46 °C) worked out at 1200 nM; in data set [5] (48 °C), 1400 nM; in data set [5] (50 °C), 1700 nM; in data set [5] (52 °C), 2000 nM; in data set [5] (54 °C) it was 2300 nM; in data set [5] (56 °C), 2700 nM.
